Assay outcomes as filed in PubChem.
An excerpt weighted towards active compounds, which were near 2.4% of everything screened.
GASC-1 inh: blocks human GASC-1 demethylase activity; Q9H3R0; GST-JMJD2C(1-420) H3K9me3 demethylation, DELFIA europium; inhibition, % at 2.35 µM; actives 0.069% (n = 330,000); AID 2099;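 active means more than half of a compound's replicate wells show inhibition beyond 50%, single wells judged on their own value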;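 further: signal counts dimethyl H3K9 product captured on neutravidin plate; 0% = median of DMSO wells and 100% = 0.3 times that DMSO median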
pCIP destab: compounds decreasing mouse p/CIP protein stability | Q05BA5 | F442A p/CIP-EGFP cells, EGFP fluorescence, 16 h | decrease of EGFP signal, % at 10 µM | actives 0.01% (n = 290,000);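 active means EGFP signal decrease of at least 30% at 10 µM or well 3 SD below plate mean, unless failing retest; inactive means the rest, including hits failing retest or dose response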
H9c2 protect: myocardial damage modulation in H9c2 cells; H9c2 cardiomyocytes, H2O2 injury protection, ATPLite, 2 h; protection from H2O2 cell death, % at 20 µM; actives 0.63% (n = 360,000);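 active means compounds giving at least 50% protection of heart cells from peroxide-induced death in the single-dose screen, raw or plate-pattern-corrected value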;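 further: 0% = DMSO wells with peroxide and 100% = DMSO wells without peroxide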
Fh CTSL1 inh: counter-screen for PFM18AAP inhibitors: inhibitors of F. hepatica cathepsin L1; recombinant F. hepatica cathepsin L1, Z-Leu-Arg-MCA fluorescence; inhibition, % at 5.96 µM; actives 0.49% (n = 300,000);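 active means inhibition above the mean of all tested compounds plus 3 SD, set per screening campaign, cut at about 17% in these data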;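 further: 0% = plate median of test compound wells and 100% = 1 µM Z-Phe-Ala-diazomethylketone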
T cruzi repl: T. cruzi replication inhibition; inhibition, % (no concentration beside the values); T. cruzi beta-gal in NIH3T3, luminescence, 90 h; actives 1.4% (n = 300,000); AID 1885;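 active means mean inhibition across valid replicates above about 55%, limit read from the data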;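 further: signal also drops with host cell toxicity which is not excluded here; 0% = plate median of DMSO wells and 100% = zero luminescence signal; higher percent means less beta-gal luminescence so fewer parasites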
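System: NIH/3T3 fibroblasts plus reporter T. cruzi. Medium: DMEM plus 2% FBS. Probe or stimulus: 5000 reporter trypomastigotes per well. Compound: single 50 nL compound addition per well in DMSO. Incubation: co-culture of at least 90 h after 3 h attachment. Detection: GalScreen β-gal luminescence, detergent lysis, 60 min. Evaluation: parasite load inhibition, %.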
PP5 inh: PP5 (human) phosphatase inhibition. purified PP5c, OMFP substrate fluorescence. inhibition, % at 6.7 µM. actives 0.18% (n = 320,000). AID 1987;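 active means inhibition above the campaign's mean inhibition across all tested compounds plus 3 SD, cut at about 9.5% in these data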;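 further: 0% = DMSO only and 100% = 100 µM cantharidin control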
Target sequence (P53041 whole entry, looked up): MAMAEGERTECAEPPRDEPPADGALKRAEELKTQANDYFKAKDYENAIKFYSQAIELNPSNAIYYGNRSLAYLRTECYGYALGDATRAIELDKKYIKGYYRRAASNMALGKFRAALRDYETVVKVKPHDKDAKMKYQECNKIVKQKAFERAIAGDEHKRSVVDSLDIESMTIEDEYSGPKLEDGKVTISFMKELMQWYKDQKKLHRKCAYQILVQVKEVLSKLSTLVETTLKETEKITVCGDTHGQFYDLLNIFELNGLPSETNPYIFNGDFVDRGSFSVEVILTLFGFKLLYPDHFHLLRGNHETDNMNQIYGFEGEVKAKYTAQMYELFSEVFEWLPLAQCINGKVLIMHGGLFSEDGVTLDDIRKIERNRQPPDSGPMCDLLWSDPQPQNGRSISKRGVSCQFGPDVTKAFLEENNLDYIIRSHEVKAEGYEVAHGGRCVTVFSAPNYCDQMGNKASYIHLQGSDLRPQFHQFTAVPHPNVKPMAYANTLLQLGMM
Starred values were filed as active, the others as inactive; . = not tested or not shown.

SMILES	GASC-1 inh	pCIP destab	H9c2 protect	Fh CTSL1 inh	T cruzi repl	PP5 inh
COc1ccc(-c2nnc(NC(=O)c3ccc(S(=O)(=O)N4COCC4(C)C)cc3)o2)cc1	-29	-13	37	4	62*	1
Cc1nn(Cc2ccc(C(=O)Nc3ccc(C(=O)OC(C)C)cc3)o2)c(C)c1Cl	7	-4	-16	0	55*	5
CC1CCCCC12NC(=O)N(CC(=O)N1CCN(Cc3ccc(C#N)cc3)CC1)C2=O (configuration not stated)	-4	.	-6	.	.	-1
O=C(NCC(=O)N(Cc1cccs1)C(C(=O)NC1CCCCC1)c1ccco1)c1ccco1 (configuration not stated)	16	-4	77*	6	9	1
CC(=O)Nc1nc(-c2ccc(-c3ccccc3)cc2)cs1	.	.	-4	.	.	.
Cc1ccc(-n2ncc3c(SCC(=O)NNC(=O)C(C)C)ncnc32)cc1	3	-12	-9	-4	-4	2
Cc1nc(SC(C)C(=O)NCC2CCCO2)c2cc(-c3ccccc3)sc2n1 (configuration not stated)	0	.	-4	1	7	-1
C/C(=N\NC(N)=S)C1(C)CC2(CC(C)(C)OC2=O)C(=O)O1 (configuration not stated)	17	-16	0	19*	-3	3
COc1cc2c(cc1OC)C(c1cc3cccc(C)c3[nH]c1=O)N(C(=O)c1ccco1)CC2 (configuration not stated)	4	2	0	-4	58*	2
O=C(COC(=O)c1ccc([N+](=O)[O-])o1)Nc1cccc(S(=O)(=O)N2CCOCC2)c1	-6	-7	45	-9	0	4
CCN(CC)C(=O)C1=C(C)N(CCCOC)C(=O)C(CC(=O)NCCN2CCOCC2)C1 (configuration not stated)	.	.	0	.	.	.
CCCN(CC(=O)Nc1ccc(F)c(F)c1F)C(=O)c1ccc(N2CCCC2=O)cc1	6	.	0	.	.	2
COc1cc(OC)cc(C(=O)N2CCN(C(=O)c3ccc(OC)c(OC)c3)CC2)c1	3	-4	-2	1	-5	-1
O=C(CCS(=O)(=O)c1ccccc1)N(CCCN1CCOCC1)c1nc2ccccc2s1	1	.	-16	47*	8	1
CN(C)/C=N/NC(=O)c1ccccc1	1	-2	-5	-2	-10	2
CCOC(=O)C(C(=O)NCC1CCCO1)C1CCCCC1 (configuration not stated)	4	-5	-9	17*	2	4
COC(CN(C(=O)CCl)C(C(=O)NC1CCCC(C)C1C)c1ccc(C)cc1)OC (configuration not stated)	-6	-11	2	61*	-9	1
CCOC(=O)c1c(C)[n+](-c2ccc(C)cc2)c(CC)c2cc(OC)c(OC)cc12	9	-11	-14	2	55*	1
Brc1ccc(OCc2ccccc2)c(CNCc2ccncc2)c1	6	-11	26	-1	56*	4
C/C=C/c1ccc(OCCCCN2CC(C)CC(C)C2)c(OC)c1 (configuration not stated)	6	-10	-10	-4	55*	1
Cc1sc(NC(=O)c2ccco2)c(C(c2cccnc2)N2CCN(CCO)CC2)c1C (configuration not stated)	-6	3	4	0	33	0
COc1ccc(C2CC(c3ccc(Br)cc3)=NN2C(=O)CSC2=NN3CCCC(=O)N=C3S2)cc1 (configuration not stated)	3	-7	-6	3	60*	2
O=c1c2ccccc2sn1-c1ccccc1	-6	-13	-44	-3	65*	5
C[C@H](NS(=O)(=O)c1ccc(Cl)cc1)C(=O)OCC(=O)Nc1cc(S(=O)(=O)N2CCOCC2)ccc1Cl	.	.	-10	.	.	.
CN(C)c1ccc(N=Cc2nc(-c3ccccc3)oc2OC(=O)c2cccc(Cl)c2)cc1	22	-4	-18	10	0	0
SMILES	GASC-1 inh	pCIP destab	H9c2 protect	Fh CTSL1 inh	T cruzi repl	PP5 inh
Cc1ccc(C)c(N2CCN(C(=O)c3ccc(Cn4c(=O)[nH]c5ccccc5c4=O)cc3)CC2)c1	-4	0	-1	4	65*	4
COc1ccc(/C=C/C(=O)Nc2ccccc2C(=O)O)cc1OC	18	2	-20	4	4	-4
Cc1sc(NC(=O)c2ccco2)c(C(c2cccnc2)N2CCN(c3ccc(F)cc3)CC2)c1C (configuration not stated)	5	2	-4	2	57*	3
Cc1ccc(C(C)C)c(OCC#CCN2CCOCC2)c1	4	6	6	-3	0	4
O=C1[C@@H](Oc2ccccc2)[C@@H](c2cnc3ccccc3c2)N1c1ccccc1	.	.	3	.	.	.
N#CC1=C(N)OC2=C(C(=O)CC(c3ccccc3)C2)C1c1cccnc1 (configuration not stated)	15	4	0	-1	55*	1
S=P(N1CC1)(N1CC1)N1CC1	.	.	-9	-3	.	2
CN(C)Cc1ncccc1Oc1nc2cc(-c3cccc(Cl)c3)sc2c(=O)n1C	.	.	-10	.	.	.
C/C(CC(=O)Nc1ccc(Cl)c(C(F)(F)F)c1)=N\NC(N)=S	-2	2	-14	40*	19	1
COc1ccc(C(=O)Nc2ccc(Cl)cc2C(=O)NCc2ccco2)cc1	3	-16	-4	0	-2	2
O=C(c1ccc([N+](=O)[O-])cc1)N1CCN(c2ncccn2)CC1	4	.	4	-6	-6	-1
CC(C)CCNC(=O)COc1ccc2c(c1)C(=O)CC(C)(C)O2	-2	-3	-3	-2	11	2
CCOC(=O)C1(CCOc2ccccc2)CCN(Cc2ccc(OC)cc2)CC1	-3	.	-16	0	40	2
CSc1nc2sc3c(c2c(=O)[nH]1)CCC3	0	5	52*	-2	-5	0
Cc1[nH][nH]c(=O)c1C(c1c(C)[nH][nH]c1=O)c1cn(C)c2ccccc12	.	-2	-10	.	.	.
COc1ccc(C2c3ccc4ccccc4c3Oc3ncn(CCN(C)C)c(=N)c32)cc1 (configuration not stated)	8	-4	-12	-2	59*	4
Cc1cccnc1Nc1nc(-c2ccc(O)c(O)c2)cs1	-13	3	65*	2	-13	8
O=C1C(Cl)=C(N2CCCCC2)C(=O)N1c1ccccc1	-4	-12	0	54*	-6	1
CCOC(=O)C(=Cc1ccc2c(c1)OCO2)c1ccccc1	.	.	-8	.	.	.
CCOC(=O)C1CCCN(C(=O)c2cc(OC)ccc2Br)CC1 (configuration not stated)	.	.	1	.	.	.
